{"data": "Measurements pooled from the literature", "target": "Mitogen-activated protein kinase kinase kinase 10 (MAP3K10, Homo sapiens, UniProt Q02779)", "note": "Compare with care: the assays were run in different laboratories."}
{"SMILES": "Clc1ccc(Nc2nnc(Cc3ccncc3)c3ccccc23)cc1", "effect on": "cell-free assay", "tested at": "0.5 µM", "quantity": "remaining signal", "value": "110%"}
{"SMILES": "CNCc1ccccc1-c1csc([C@@H](C)Nc2nc(C)nc3cc(OC)c(OC)cc23)c1", "effect on": "cell-free assay", "technique": "competition with immobilised ligand", "tested at": "1 µM", "quantity": "remaining binding", "value": "96%"}
{"SMILES": "N#CCCc1ccc2c(c1)-c1[nH]c3ccc([N+](=O)[O-])cc3c1CC(=O)N2", "effect on": "cell-free assay", "tested at": "0.5 µM", "quantity": "remaining signal", "value": "30%"}
{"SMILES": "CC(C)(O)[C@H]1CC[C@H](Nc2ccc3ncc(-c4cccc(C(F)(F)F)c4)n3n2)CC1", "effect on": "enzyme activity", "mode": "inhibitor", "tested at": "1 µM", "quantity": "remaining activity", "value": "85%"}
{"SMILES": "Cn1nc(C(=O)NCc2ccc(C(=O)O)cc2)cc1-c1ccc2[nH]ccc2c1", "effect on": "cell-free assay", "technique": "competition with immobilised ligand", "tested at": "0.1 µM", "quantity": "remaining binding", "value": "100%"}
{"SMILES": "Nc1ncnc2occ(-c3ccc(NC(=O)Nc4cc(C(F)(F)F)ccc4F)cc3)c12", "effect on": "cell-free assay", "mode": "inhibitor", "tested at": "20 µM", "quantity": "remaining signal", "value": "0%"}
{"SMILES": "CCS(=O)(=O)c1cc2cc(C[C@](O)(CC(C)(C)c3ccc(F)cc3C(N)=O)C(F)(F)F)[nH]c2cn1", "effect on": "cell-free assay", "technique": "competition with immobilised ligand", "tested at": "1 µM", "quantity": "remaining binding", "value": "100%"}
{"SMILES": "O=C1Nc2ccc(Cl)cc2C1=Cc1cc(Cl)c(O)c(Cl)c1", "effect on": "cell-free assay", "tested at": "0.5 µM", "quantity": "remaining signal", "value": "86.8%"}
{"SMILES": "CCCOc1ccc([C@@H]2[C@@H](C(=O)O)[C@H](c3ccc4c(c3)OCO4)CN2CC(=O)Nc2c(CC)cccc2CC)cc1", "effect on": "cell-free assay", "technique": "competition with immobilised ligand", "tested at": "1 µM", "quantity": "remaining binding", "value": "100%"}
{"SMILES": "CNC(=O)c1cc(Oc2ccc(NC(=O)Nc3ccc(Cl)c(C(F)(F)F)c3)cc2)ccn1", "effect on": "cell-free assay", "tested at": "0.5 µM", "quantity": "remaining signal", "value": "104%"}
{"SMILES": "O=C(Nc1cnn(-c2csc(C(=O)NC3COC3)c2)c1)Nc1ccccc1Cl", "effect on": "enzyme activity", "mode": "inhibitor", "tested at": "5 µM", "quantity": "remaining activity", "value": "98.5%"}
{"SMILES": "COc1cc(Cl)c(C(=O)N[C@@H](CN[C@H]2CC[C@@H](N)CC2)Cc2ccc(C#N)cc2)cc1-c1ccc(CN[C@H](C)c2ccc(C)cc2)o1", "effect on": "enzyme activity", "mode": "inhibitor", "tested at": "1 µM", "quantity": "remaining activity", "value": "97%"}
{"SMILES": "Cc1ccc(C(=O)Nc2ccc(CN3CCN(C)CC3)c(C(F)(F)F)c2)cc1C#Cc1cnc2cccnn12", "effect on": "enzyme activity", "mode": "inhibitor", "tested at": "23.5 nM", "quantity": "remaining activity", "value": "69%"}
{"SMILES": "Cc1ccc(C(=O)NCc2ccsc2)cc1C#Cc1cn(C(C)C)c2ncnc(N)c12", "effect on": "enzyme activity", "mode": "inhibitor", "tested at": "1 µM", "quantity": "activity vs control", "value": "5%"}
{"SMILES": "CS(=O)(=O)NCC[C@H](NC(=O)c1cncc2c1cnn2-c1ccc(F)cc1)c1ccnc(S(C)(=O)=O)c1", "effect on": "cell-free assay", "technique": "competition with immobilised ligand", "tested at": "1 µM", "quantity": "remaining binding", "value": "75%"}
{"SMILES": "c1ccc(CNc2nc(N3CCOc4ccccc43)nc3c2CCCC3)cc1", "effect on": "target engagement in cells", "mode": "inhibitor", "technique": "chemoproteomics", "tested at": "20 mM", "quantity": "inhibition", "value": "14.1%"}
{"SMILES": "CC(C)(C)c1nc(-c2cccc(NS(=O)(=O)c3c(F)cccc3F)c2F)c(-c2ccnc(N)n2)s1", "effect on": "enzyme activity", "mode": "inhibitor", "technique": "radiometric", "tested at": "1 µM", "quantity": "remaining activity", "value": "91%"}
